Results on 5 compounds are retold here after article PMC6540510 (Pulmonary Circulation, 2019).

Where two headings read alike, the source gives them in different places.

The conditions of data set [1]: cited from earlier work.
For data set [2] the following is noted: co-administered with lopinavir and ritonavir, healthy individuals; cited from earlier work.
Data set [3] is classed as in vivo. As to conditions: human, plasma, 0.5 mg; for Tmax: adults with HIV. Put shortly: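 Adults with HIV on stable fixed-dose background ART for ≥6 weeks received a single oral 0.5 mg dose in the morning after a ≥10 h fast, then a further 4-h fast. Plasma was sampled at baseline and 0.5–48 h. Analysis was by HPLC-MS/MS with internal standards (LLOQ 2 µg/L). Cmax was derived non-compartmentally and summarised as geometric mean with %CV.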

The format of data set [4] is in vivo, human. The conditions noted are these: single 0.5 mg dose. The method in brief: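 Single oral 0.5 mg dose was given fasted on top of stable background ART, with plasma sampled to 48 h and assayed by HPLC-MS/MS. AUC(0–∞) was derived non-compartmentally. ANOVA on log-transformed AUC gave LS-mean ratios versus historical healthy-volunteer data (n = 80; fed and fasted states), re-transformed, with 90% CIs.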

Another data set is described as follows: Safety and tolerability. It is filed as in vivo, human. Put shortly:
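HIV-infected adults (n = 41 treated) on stable background ART received a single fasted oral 0.5 mg dose. Treatment-emergent adverse events, vital signs, ECG and laboratory parameters were recorded. Supine and/or sitting blood pressure was measured regularly, generally at the blood-sampling times (0.5–48 h post-dose).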

The conditions of data set [5]: cited from earlier work. This is another data set of the same source.
The conditions of data set [6]: co-administration of ketoconazole, single 0.5 mg riociguat, 16 healthy volunteers; cited from earlier work.
For data set [7] the following is noted: sildenafil 100 mg single dose with ritonavir 500 mg twice daily; cited from earlier work.
The conditions of data set [8]: tadalafil 20 mg with ritonavir 200 mg twice daily; cited from earlier work.
The mark [9] stands for this setting: single 0.5 mg dose, adults with HIV.
Where [10] appears, read: single 0.5 mg dose, adults with HIV, all background regimens, total n = 41.
Setting [11] is: single 0.5 mg dose, adults with HIV, background abacavir/dolutegravir/lamivudine (TRIUMEQ), n = 8.
Where [12] appears, read: single 0.5 mg dose, adults with HIV, background efavirenz/emtricitabine/tenofovir disoproxil (ATRIPLA), n = 8.
The mark [13] stands for this setting: single 0.5 mg dose, adults with HIV, background elvitegravir/cobicistat/emtricitabine/tenofovir disoproxil (STRIBILD), n = 8.
[14] abbreviates: single 0.5 mg dose, adults with HIV, background emtricitabine/rilpivirine/tenofovir disoproxil (COMPLERA), n = 8.
The mark [15] stands for this setting: single 0.5 mg dose, adults with HIV, background ritonavir-boosted triple regimen, n = 9.

By Cmax is commonly meant the peak of the concentration-time curve. The Tmax is the time at which the peak concentration occurs. What is called bioavailability is dose-corrected exposure relative to a reference, in per cent.

Take `COC(=O)Nc1c(N)nc(-c2nn(Cc3ccccc3F)c3ncccc23)nc1N` [M1]: the “biologic activity relative to riociguat” value in data set [1] was “one-tenth to one-third”.
`COc1ccccc1Oc1c(NS(=O)(=O)c2ccc(C(C)(C)C)cc2)nc(-c2ncccn2)nc1OCCO` [bosentan]: in data set [2], the “plasma concentrations on co-administration” value was “increased plasma concentrations”.
The compound `COC(=O)N(C)c1c(N)nc(-c2nn(Cc3ccccc3F)c3ncccc23)nc1N` [riociguat] registered a Cmax in data set [3] (oral) of 14.2 to 20.4 ng/mL. Also, in data set [3] (oral, median tmax, range across the five background antiretroviral groups, single 0.5 mg dose), the Tmax lay within 1 to 1.27 h. Also, the Tmax in data set [3] (po, tmax, single 0.5 mg oral dose, background abacavir/dolutegravir/lamivudine (TRIUMEQ), median (range), n = 8) was 1.27 h. For the same compound, the Tmax in data set [3] (po, tmax, single 0.5 mg oral dose, background efavirenz/emtricitabine/tenofovir disoproxil (ATRIPLA), median (range), n = 8) is 1 h. For the same compound, in data set [3] (po, tmax, single 0.5 mg oral dose, background elvitegravir/cobicistat/emtricitabine/tenofovir disoproxil (STRIBILD), median (range), n = 8), the Tmax was 1.03 h. Further, the Tmax in data set [3] (po, tmax, single 0.5 mg oral dose, background emtricitabine/rilpivirine/tenofovir disoproxil (COMPLERA), median (range), n = 8) was 1.03 h. In data set [3] (po, tmax, single 0.5 mg oral dose, background ritonavir-boosted triple regimen, median (range), n = 8), the time to peak (Tmax) turned out to be 1.03 h. Further, the “riociguat exposure (AUC) compared with historical healthy volunteers” value in data set [4] (administered with abacavir/dolutegravir/lamivudine) is reported as “increased by approximately threefold”. The “riociguat exposure (AUC) compared with historical healthy volunteers” value in [4] (administered with ritonavir-boosted triple regimen) is recorded as “slightly increased”. Also, the “riociguat exposure (AUC) compared with historical healthy volunteers” value in data set [4] (co-administered with efavirenz/emtricitabine/tenofovir disoproxil) is “similar”. Further, the “riociguat exposure (AUC) compared with historical healthy volunteers” value in data set [4] (co-administered with efavirenz/emtricitabine/tenofovir disoproxil, listed as Riociguat) is “no apparent change”. In the data set “Safety and tolerability” (headache and stomach cramps, all resolved by study end), the “AEs considered related to riociguat” value was “Four AEs were considered related to riociguat in three participants”. In “Safety and tolerability” (setting [9]), the “AEs related to decreased blood pressure or hypotension” value is reported as “No AEs related to decreased blood pressure or hypotension were reported”; the “changes in vital signs, electrocardiogram, or laboratory parameters” value is recorded as “No clinically significant changes”; the “intensity of AEs” value was “mild or moderate”. Moreover, in “Safety and tolerability” (single 0.5 mg dose, adults with HIV on stable background ART), the tolerability result is listed as “well tolerated”. Also, the “serious AEs, AEs leading to discontinuation, or deaths” value in the data set “Safety and tolerability” (single 0.5 mg dose, adults with HIV, n = 41) is “no serious AEs, AEs leading to discontinuation, or deaths”. For the same compound, in the data set “Safety and tolerability” (single 0.5 mg dose, adults with HIV, n = 41 (four participants)), the participants with headache is listed as 10%. Further, in the data set “Safety and tolerability” (single 0.5 mg dose, adults with HIV, n = 41 (ten participants)), the “participants with a treatment-emergent AE” value is reported as 24%. This compound gave a participants with fatigue in “Safety and tolerability” (single 0.5 mg dose, adults with HIV, n = 41 (two participants)) of 5%. In the data set “Safety and tolerability” (setting [10]), the “Any AE” value is on record as 10 (24) n (%), the Diarrhea is on record as 1 (2) n (%), the Dizziness is recorded as 1 (2) n (%) and the Fatigue was 2 (5) n (%). In addition, in the data set “Safety and tolerability” (setting [10]), the Headache is on record as 4 (10) n (%), the Lip swelling was 1 (2) n (%), the Oral paresthesia is on record as 1 (2) n (%) and the Oropharyngeal pain is 1 (2) n (%). In addition, in “Safety and tolerability” (setting [10]), the Pain is listed as 1 (2) n (%), the Pyrexia is on record as 1 (2) n (%), the Upper abdominal pain is 1 (2) n (%) and the Urethritis is on record as 1 (2) n (%). In “Safety and tolerability” (setting [11]), the “Any AE” value was 2 (25) n (%), the Diarrhea was 0 n (%), the Dizziness was 0 n (%) and the Fatigue is reported as 1 (13) n (%). In “Safety and tolerability” (setting [11]), the Headache is given as 1 (13) n (%), the Lip swelling was 0 n (%), the Oral paresthesia was 0 n (%) and the Oropharyngeal pain was 0 n (%). Also, in “Safety and tolerability” (setting [11]), the Pain is reported as 0 n (%), the Pyrexia was 1 (13) n (%), the Upper abdominal pain is reported as 0 n (%) and the Urethritis was 0 n (%). In addition, in the data set “Safety and tolerability” (setting [12]), the “Any AE” value is listed as 1 (13) n (%), the Diarrhea was 0 n (%), the Dizziness is listed as 0 n (%) and the Fatigue is 0 n (%). Also, in the data set “Safety and tolerability” (setting [12]), the Headache is 0 n (%), the Lip swelling is recorded as 0 n (%), the Oral paresthesia is given as 1 (13) n (%) and the Oropharyngeal pain is on record as 0 n (%). For the same compound, in the data set “Safety and tolerability” (setting [12]), the Pain is given as 0 n (%), the Pyrexia is listed as 0 n (%), the Upper abdominal pain was 0 n (%) and the Urethritis was 0 n (%). Besides, in the data set “Safety and tolerability” (setting [13]), the “Any AE” value is 2 (25) n (%), the Diarrhea was 0 n (%), the Dizziness is on record as 1 (13) n (%) and the Fatigue is 1 (13) n (%). Moreover, in “Safety and tolerability” (setting [13]), the Headache is given as 0 n (%), the Lip swelling is on record as 1 (13) n (%), the Oral paresthesia is recorded as 0 n (%) and the Oropharyngeal pain was 0 n (%). For the same compound, in “Safety and tolerability” (setting [13]), the Pain is 0 n (%), the Pyrexia is given as 0 n (%), the Upper abdominal pain is given as 0 n (%) and the Urethritis is reported as 0 n (%). In “Safety and tolerability” (setting [14]), the “Any AE” value was 3 (38) n (%), the Diarrhea is on record as 0 n (%), the Dizziness is on record as 0 n (%) and the Fatigue is 0 n (%). For the same compound, in the data set “Safety and tolerability” (setting [14]), the Headache was 1 (13) n (%), the Lip swelling is 0 n (%), the Oral paresthesia is reported as 0 n (%) and the Oropharyngeal pain is given as 1 (13) n (%). In addition, in “Safety and tolerability” (setting [14]), the Pain was 1 (13) n (%), the Pyrexia is recorded as 0 n (%), the Upper abdominal pain is 0 n (%) and the Urethritis was 1 (13) n (%). In “Safety and tolerability” (setting [15]), the “Any AE” value is reported as 2 (22) n (%), the Diarrhea is 1 (11) n (%), the Dizziness was 0 n (%) and the Fatigue is reported as 0 n (%). Moreover, in “Safety and tolerability” (setting [15]), the Headache is recorded as 2 (22) n (%), the Lip swelling is 0 n (%), the Oral paresthesia is 0 n (%) and the Oropharyngeal pain was 0 n (%). For the same compound, in the data set “Safety and tolerability” (setting [15]), the Pain is on record as 0 n (%), the Pyrexia was 0 n (%), the Upper abdominal pain was 1 (11) n (%) and the Urethritis is reported as 0 n (%). In data set [5], the bioavailability is on record as more than 90% and the “fraction of the dose eliminated by oxidative biotransformation” value is reported as 27–71%. In data set [5] (healthy individuals), the mean half-life entry was “approximately 7 h”. Further, the mean half-life entry in [5] (patients with PAH) is listed as “approximately 12 h”. Also, the “increase in mean AUC0-∞ compared with controls” value in data set [6] was 2.5 fold.
Consider `CCCc1nn(C)c2c(=O)[nH]c(-c3cc(S(=O)(=O)N4CCN(C)CC4)ccc3OCC)nc12` [sildenafil], for which, in data set [7], the “increase in plasma AUC” value is listed as 11 fold.
In the case of `CN1CC(=O)N2[C@H](c3ccc4c(c3)OCO4)c3[nH]c4ccccc4c3C[C@@H]2C1=O` [tadalafil], in [8], the “change in Cmax” value is reported as “no change” and the “increase in single-dose exposure” value is listed as 124%.
